{"source": "ChEMBL document CHEMBL3860048", "about": "(J Med Chem, 2016)", "key": {"[1]": {"target": "KiSS-1 receptor (Rattus norvegicus, UniProt Q924U1)", "sequence (Q924U1 whole entry)": "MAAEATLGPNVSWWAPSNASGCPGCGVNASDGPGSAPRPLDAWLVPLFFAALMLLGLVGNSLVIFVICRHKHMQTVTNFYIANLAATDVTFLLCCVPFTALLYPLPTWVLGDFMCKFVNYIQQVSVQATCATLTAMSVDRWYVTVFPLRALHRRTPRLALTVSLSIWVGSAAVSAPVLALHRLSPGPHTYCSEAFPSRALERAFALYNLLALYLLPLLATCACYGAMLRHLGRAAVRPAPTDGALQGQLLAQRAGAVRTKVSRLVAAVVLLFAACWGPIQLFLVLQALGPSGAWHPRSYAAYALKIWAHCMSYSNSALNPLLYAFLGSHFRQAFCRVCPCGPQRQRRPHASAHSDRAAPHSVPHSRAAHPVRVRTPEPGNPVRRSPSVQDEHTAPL", "assay": "Agonist activity at rat KISS1R expressed in CHO/dhfr cells assessed as increase in intracellular Ca2+ levels measured for 180 secs by Fluo 3-AM dye based FLIPR assay", "format": "functional, cell-based"}, "[2]": {"target": "KiSS-1 receptor (Homo sapiens, UniProt Q969F8)", "sequence (Q969F8 whole entry)": "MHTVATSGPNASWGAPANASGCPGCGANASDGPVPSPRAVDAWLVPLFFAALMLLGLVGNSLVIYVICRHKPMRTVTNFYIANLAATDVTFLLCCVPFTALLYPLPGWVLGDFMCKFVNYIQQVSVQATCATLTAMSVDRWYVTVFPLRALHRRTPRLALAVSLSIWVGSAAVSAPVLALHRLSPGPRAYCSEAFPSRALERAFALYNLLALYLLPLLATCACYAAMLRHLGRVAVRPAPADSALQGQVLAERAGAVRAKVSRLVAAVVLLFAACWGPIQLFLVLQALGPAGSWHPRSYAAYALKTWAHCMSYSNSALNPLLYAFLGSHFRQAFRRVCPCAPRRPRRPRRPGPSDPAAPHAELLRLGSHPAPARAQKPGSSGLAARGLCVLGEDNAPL", "assay": "Agonist activity at human KISS1R expressed in CHO/dhfr cells assessed as increase in intracellular Ca2+ levels measured for 180 secs by Fluo 3-AM dye based FLIPR assay", "format": "functional, cell-based", "summary_of_the_method": "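CHO cells expressing human KISS1R; FLIPR recording of ligand-induced [Ca2+]i rise over time. Maximum response taken and expressed as percent of the response to a maximal concentration of metastin(45-54). EC50 = concentration giving half-maximal mobilization, from nonlinear regression of smoothed data. Reported as ratio to the metastin(45-54) EC50.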"}, "[3]": {"system": "Rattus norvegicus", "assay": "Inhibition of testosterone levels in CD(SD) rat assessed as plasma testosterone level <0.04 ng/ml at 0.01 nmol/hr, sc administered continuously for 6 days through alzet osmotic pump measured after 6 days by radio-immunoassay", "format": "functional, organism-based"}, "[4]": {"system": "Rattus norvegicus", "assay": "Inhibition of testosterone levels in Crl:CD(SD) rat plasma assessed as plasma testosterone level <0.04 ng/ml at 100 pmol/hr, sc administered as continuous dosing through alzet osmotic pump for 4 weeks by radioimmunoassay", "format": "functional, organism-based", "summary_of_the_method": "(§1)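 Peptide dissolved in 50% DMSO at 3, 10, 30 or 100 µM, loaded into ALZET osmotic pumps for 3 to 100 pmol/h. Pumps implanted sc in 5 Crl:CD(SD) male rats. Plasma testosterone measured by RIA after 1 or 4 weeks. Values below the 0.04 ng/mL detection limit were treated as 0.04. Count of rats below the limit.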"}, "[5]": {"assay": "Conformational changes of the compound in distilled water assessed as decrease in beta-sheet content at 0.1 mg/ml by preliminary circular dichroism analysis", "set-up": "scale not given: the % may be the effect or the level left"}, "[6]": {"assay": "Cmax in Sprague-Dawley rat plasma at 1 mg/kg, sc by LC/MS analysis", "format": "ADME, organism-based", "set-up": "dose 1 mg/kg, route subcutaneous", "summary_of_the_method": "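Single subcutaneous 1 mg/kg dose to SD rats (n=3 per group). Plasma drawn at 5, 10, 15, 30 min and 1, 2, 4, 8, 24 h. Proteins removed with 0.2% formic acid/methanol (1:4, v/v) plus acetonitrile, centrifuged, supernatant diluted in 0.4% aqueous formic acid, then measured by LC/MS. Noncompartmental analysis per rat, mean ± SD.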"}, "[7]": {"system": "Rattus norvegicus", "assay": "Inhibition of testosterone levels in CD(SD) rat assessed as plasma testosterone level <0.04 ng/ml at 0.1 nmol/hr, sc administered continuously for 6 days through alzet osmotic pump measured after 6 days by radio-immunoassay", "format": "functional, organism-based"}, "[8]": {"system": "Rattus norvegicus", "assay": "Inhibition of testosterone levels in Crl:CD(SD) rat plasma assessed as plasma testosterone level <0.04 ng/ml at 30 pmol/hr, sc administered as continuous dosing through alzet osmotic pump for 1 week by radio-immunoassay", "format": "functional, organism-based", "summary_of_the_method": "as §1"}, "[9]": {"assay": "Inhibition of testosterone levels in sc dosed Crl:CD(SD) rat plasma assessed as compound dosing causing plasma testosterone level <0.04 ng/ml in all tested animals administered as continuous dosing through alzet osmotic pump for 1 to 4 weeks by radio-immunoassay", "format": "functional"}, "[10]": {"assay": "Solubility of the compound in water at 20 mg/ml", "format": "physicochemical", "conditions": "buffer"}, "[11]": {"system": "Rattus norvegicus", "assay": "Inhibition of testosterone levels in Crl:CD(SD) rat plasma assessed as plasma testosterone level <0.04 ng/ml at 100 pmol/hr, sc administered as continuous dosing through alzet osmotic pump for 1 week by radioimmunoassay", "format": "functional, organism-based", "summary_of_the_method": "as §1"}}, "note": "Active and inactive are the calls of the source. The rule behind the calls is not given here. Where a SMILES comes first, the peptide text is derived from it. [ ]: non-standard residue; d: D form. Phe(3-F) = N[C@@H](Cc1cccc(F)c1)C(=O)O; Arg(Me) = CNC(=N)NCCC[C@H](N)C(=O)O; Hyp = O=C(O)[C@@H]1C[C@@H](O)CN1; azaGly = NNC(=O)O", "data": [{"smiles": "CNC(=N)NCCC[C@H](NC(=O)[C@H](CC(C)C)NC(=O)NNC(=O)[C@H](Cc1cccc(F)c1)NC(=O)[C@@H](NC(=O)[C@H](CC(N)=O)NC(=O)[C@@H]1C[C@@H](O)CN1C(=O)[C@@H](Cc1ccc(O)cc1)NC(C)=O)[C@@H](C)O)C(=O)N[C@@H](Cc1c[nH]c2ccccc12)C(N)=O", "note": "(Ac-[dY][Hyp]NT[Phe(3-F)][azaGly]L[Arg(Me)]W-NH2)", "values": [{"measurement": "EC50", "setting": "[1]", "result": 8.5, "unit": "nM"}, {"measurement": "EC50", "setting": "[2]", "result": 0.75, "unit": "nM"}, {"measurement": "inhibition", "setting": "[3]", "result": "Active"}]}, {"smiles": "CNC(=N)NCCC[C@H](NC(=O)[C@H](CC(C)C)NC(=O)NNC(=O)[C@H](Cc1ccccc1)NC(=O)[C@@H](NC(=O)[C@H](CC(N)=O)NC(=O)[C@@H](Cc1c[nH]c2ccccc12)NC(=O)[C@@H](Cc1ccc(O)cc1)NC(C)=O)[C@@H](C)O)C(=O)N[C@@H](Cc1c[nH]c2ccccc12)C(N)=O", "values": [{"measurement": "inhibition", "setting": "[4]", "result": "Active"}, {"measurement": "Activity", "setting": "[5]", "result": 34.8, "unit": "%"}, {"measurement": "Cmax", "setting": "[6]", "result": 100, "unit": "ng/mL"}, {"measurement": "inhibition", "setting": "[7]", "result": "Active"}, {"measurement": "inhibition", "setting": "[8]", "result": "Active"}, {"measurement": "MED", "setting": "[9]", "result": 100, "unit": "pmol/h"}, {"measurement": "solubility", "setting": "[10]", "result": "Soluble"}, {"measurement": "inhibition", "setting": "[11]", "result": "Active"}]}, {"smiles": "CNC(=N)NCCC[C@H](NC(=O)[C@H](CC(C)C)NC(=O)NNC(=O)[C@H](Cc1ccccc1)NC(=O)[C@@H](NC(=O)[C@H](CC(N)=O)NC(=O)[C@H](Cc1c[nH]c2ccccc12)NC(=O)[C@@H](Cc1ccc(O)cc1)NC(C)=O)[C@@H](C)O)C(=O)N[C@@H](Cc1c[nH]c2ccccc12)C(N)=O", "values": [{"measurement": "EC50", "setting": "[1]", "result": 4.8, "unit": "nM"}, {"measurement": "EC50", "setting": "[2]", "result": 0.61, "unit": "nM"}, {"measurement": "inhibition", "setting": "[3]", "result": "Active"}, {"measurement": "solubility", "setting": "[10]", "result": "Insoluble"}]}, {"smiles": "CNC(=N)NCCC[C@H](NC(=O)[C@H](CC(C)C)NC(=O)NNC(=O)[C@H](Cc1ccccc1)NC(=O)[C@@H](NC(=O)[C@H](CC(N)=O)NC(=O)[C@@H]1CCCN1C(=O)[C@@H](Cc1ccc(O)cc1)NC(C)=O)[C@@H](C)O)C(=O)N[C@@H](Cc1c[nH]c2ccccc12)C(N)=O", "values": [{"measurement": "EC50", "setting": "[1]", "result": 9.3, "unit": "nM"}, {"measurement": "EC50", "setting": "[2]", "result": 0.48, "unit": "nM"}, {"measurement": "inhibition", "setting": "[3]", "result": "Active"}]}, {"smiles": "CNC(=N)NCCC[C@H](NC(=O)[C@H](CC(C)C)NC(=O)NNC(=O)[C@H](Cc1ccccc1)NC(=O)[C@@H](NC(=O)[C@H](CC(N)=O)NC(=O)[C@@H](CCC(=O)O)NC(=O)[C@@H](Cc1ccc(O)cc1)NC(C)=O)[C@@H](C)O)C(=O)N[C@@H](Cc1c[nH]c2ccccc12)C(N)=O", "values": [{"measurement": "EC50", "setting": "[1]", "result": 40, "unit": "nM"}, {"measurement": "inhibition", "setting": "[7]", "result": "Active"}, {"measurement": "EC50", "setting": "[2]", "result": 22, "unit": "nM"}]}]}
